Measurements: ChEMBL document CHEMBL2010780, “Pyridine Carboxamides: Potent Palm Site Inhibitors of HCV NS5B Polymerase” (ACS Med Chem Lett, 2010)
Activity calls are given as the source filed them. The calls are words filed in the database; no cut-off is given here.

What was measured:
[1] = Inhibition of Hepatitis C virus genotype 1b Con1 NS5B Cdelta21 polymerase assessed as incorporation of [33P]-CTP into heteropolymer RNA template after 2 hrs; parameters: species or system Hepacivirus hominis; details: Con1, 2 h
In short: (§1)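 Each value is the mean of duplicate experiments run on two separate weighings of compound.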

Hepatitis C virus [2] = test: Antiviral activity against Hepatitis C virus genotype 1b Con1 infected in human HuH7 cells assessed as inhibition of viral RNA replication after 3 by real time PCR analysis; assay type: functional, organism-based, Hepacivirus hominis, Huh-7; in short: as §1
[3] = Cytotoxicity against human HuH7 cells after 3 days by MTS assay; assay type: cell-based, Huh-7; in short: as §1
[4] = system: Hepatitis C virus genotype 3; test: Inhibition of Hepatitis C virus genotype 3 NS5B Cdelta21 polymerase up to 10 uM
[5] = system: Hepatitis C virus genotype 4; test: Inhibition of Hepatitis C virus genotype 4 NS5B Cdelta21 polymerase up to 10 uM
Hepacivirus hominis [6] = test: Ratio of IC50 for Hepatitis C virus subtype 1a H77 NS5B Cdelta21 polymerase to IC50 for Hepatitis C virus genotype 1b Con1 NS5B Cdelta21 polymerase
Hepatitis C virus [7] = test: Ratio of IC50 for Hepatitis C virus genotype 1b Con1 NS5B Cdelta21 polymerase palm site 1 M414T mutant to IC50 for Hepatitis C virus genotype 1b Con1 NS5B Cdelta21 polymerase; parameters: species or system Hepacivirus hominis
Hepatitis C virus [8] = test: Ratio of IC50 for Hepatitis C virus genotype 1b Con1 NS5B Cdelta21 polymerase palm site 2 C316N mutant to IC50 for Hepatitis C virus genotype 1b Con1 NS5B Cdelta21 polymerase; parameters: species or system Hepacivirus hominis
Hepatitis C virus [9] = test: Ratio of IC50 for Hepatitis C virus genotype 1b Con1 NS5B Cdelta21 polymerase thumb site 2 M423T mutant to IC50 for Hepatitis C virus genotype 1b Con1 NS5B Cdelta21 polymerase; parameters: species or system Hepacivirus hominis
Hepatitis C virus [10] = test: Ratio of IC50 for Hepatitis C virus genotype 1b Con1 NS5B Cdelta21 polymerase palm site 1 G554D mutant to IC50 for Hepatitis C virus genotype 1b Con1 NS5B Cdelta21 polymerase; parameters: species or system Hepacivirus hominis
[11] = system: Hepatitis C virus genotype 2; test: Inhibition of Hepatitis C virus genotype 2 NS5B Cdelta21 polymerase up to 10 uM
Hepatitis C virus [12] = test: Ratio of IC50 for Hepatitis C virus genotype 1b Con1 NS5B Cdelta21 polymerase thumb site 1 P495L mutant to IC50 for Hepatitis C virus genotype 1b Con1 NS5B Cdelta21 polymerase; parameters: species or system Hepacivirus hominis
Hepatitis C virus [13] = test: Ratio of IC50 for Hepatitis C virus genotype 1b Con1 NS5B Cdelta21 polymerase palm site 2 C316Y mutant to IC50 for Hepatitis C virus genotype 1b Con1 NS5B Cdelta21 polymerase; parameters: species or system Hepacivirus hominis
Hepacivirus hominis [14] = test: Ratio of IC50 for Hepatitis C virus subtype 1b BK NS5B Cdelta21 polymerase to IC50 for Hepatitis C virus genotype 1b Con1 NS5B Cdelta21 polymerase
[15] = Hepatitis C virus, Con1, Huh-7, read-out: EC50

Structure (SMILES)	IC50 [1]	CC50 at 72 h [3]	other results
CC(C)c1ccc(NC(=O)c2cccnc2)c(N2CCN(C(=O)CN(C)C)CC2)c1	> 200 µM		
CC(C)c1ccc(NC(=O)c2cccnc2)c(N2CCN(c3cnccn3)CC2)c1	3 µM	54 µM	EC50 (Hepatitis C virus [2]; [15]): 20 µM
Cc1ncccc1C(=O)Nc1ccc(C(C)C)cc1N1CCN(c2ccncn2)CC1	0.1 µM	20 µM	EC50 (Hepatitis C virus [2]; [15]): 1.1 µM
O=C(Nc1ccc(C2CC2)cc1N1CCN(c2cnccn2)CC1)c1cccnc1	12 µM		
CC(C)c1ccc(NC(=O)c2cccnc2)c(N2CCN(S(C)(=O)=O)CC2)c1	> 200 µM		
CC(C)c1ccc(NC(=O)c2cccnc2)c(N2CCN(c3ccncn3)CC2)c1	0.56 µM	27 µM	EC50 (Hepatitis C virus [2]; huh-7): ND(toxic)
CC(C)c1ccc(NC(=O)c2ccsc2)c(N2CCN(c3cnccn3)CC2)c1	7 µM	28 µM	EC50 (Hepatitis C virus [2]; [15]): 6.5 µM
CC(C)c1ccc(NC(=O)c2ccnnc2)c(N2CCN(c3cnccn3)CC2)c1	> 20 µM		
Cc1nc(N(C)C)sc1C(=O)Nc1ccc(C(C)C)cc1N1CCN(c2cnccn2)CC1	10 µM	> 10 µM	EC50 (Hepatitis C virus [2]; [15]): 6.9 µM
CCOC(=O)c1ccc(NC(=O)c2cccnc2)c(N2CCN(c3cnccn3)CC2)c1	> 5 µM		
CC(C)c1ccc(NC(=O)c2ccnc(NC(=O)C(C)(C)C)c2)c(N2CCN(c3cnccn3)CC2)c1	> 20 µM		
CC(C)c1ccc(NC(=O)C2CCOC2)c(N2CCN(c3cnccn3)CC2)c1 (stereo not drawn)	20 µM		
CC(C)c1ccc(NC(=O)c2cccnc2)c(N2CCN(C(=O)OC(C)(C)C)CC2)c1	> 200 µM		
Cc1n[nH]cc1C(=O)Nc1ccc(C(C)C)cc1N1CCN(c2cnccn2)CC1	> 200 µM		
CC(C)c1ccc(NC(=O)c2cccnc2C(F)(F)F)c(N2CCN(c3cnccn3)CC2)c1	2.3 µM	4.5 µM	EC50 (Hepatitis C virus [2]; huh-7): ND(toxic)
Cc1cncc(C(=O)Nc2ccc(C(C)C)cc2N2CCN(c3cnccn3)CC2)c1	2.3 µM	13 µM	EC50 (Hepatitis C virus [2]; huh-7): ND(toxic)
CC(C)c1ccc(NC(=O)c2cncnc2)c(N2CCN(c3cnccn3)CC2)c1	> 20 µM		
CC(C)c1ccc(NC(=O)c2cccnc2)c(N2CCN(c3ccccn3)CC2)c1	7.3 µM	> 50 µM	EC50 (Hepatitis C virus [2]; [15]): > 50 µM
CC(C)c1ccc(NC(=O)c2cccnc2C2CC2)c(N2CCN(c3cnccn3)CC2)c1	2 µM	21 µM	EC50 (Hepatitis C virus [2]; huh-7): ND(toxic)
CC(C)c1ccc(NC(=O)c2cnccc2C(F)(F)F)c(N2CCN(c3cnccn3)CC2)c1	> 20 µM		

Structure (SMILES)	IC50 [1]	CC50 at 72 h [3]	other results
CC(C)c1ccc(NC(=O)c2cccnc2)c(N2CCN(c3cncc(C4CC4)n3)CC2)c1	1 µM	1 µM	EC50 (Hepatitis C virus [2]; huh-7): ND(toxic)
C=C(C)c1ncccc1C(=O)Nc1ccc(C(C)C)cc1N1CCN(c2cnccn2)CC1	> 200 µM		
CC(C)c1ccc(NC(=O)c2cccnc2)c(N2CCN(c3nccs3)CC2)c1	2.5 µM	> 50 µM	EC50 (Hepatitis C virus [2]; [15]): > 50 µM
Cc1ncsc1C(=O)Nc1ccc(C(C)C)cc1N1CCN(c2cnccn2)CC1	0.58 µM	25 µM	EC50 (Hepatitis C virus [2]; huh-7): ND(toxic)
Cc1cnc(C(=O)Nc2ccc(C(C)C)cc2N2CCN(c3cnccn3)CC2)cn1	> 20 µM		
CC(C)c1ccc(NC(=O)c2ccccn2)c(N2CCN(c3cnccn3)CC2)c1	> 20 µM		
Cc1c(F)cc(C(=O)Nc2ccc(C(C)C)cc2N2CCN(c3cnccn3)CC2)cc1F	5.6 µM	> 50 µM	EC50 (Hepatitis C virus [2]; [15]): > 50 µM
Cc1nccc(N2CCN(c3cc(C(C)C)ccc3NC(=O)c3cccnc3)CC2)n1	0.16 µM	25 µM	EC50 (Hepatitis C virus [2]; huh-7): ND(toxic)
Cc1csc(N2CCN(c3cc(C(C)C)ccc3NC(=O)c3cccnc3)CC2)n1	3.9 µM	27 µM	EC50 (Hepatitis C virus [2]; [15]): 6 µM
Cc1c(F)ccc(F)c1C(=O)Nc1ccc(C(C)C)cc1N1CCN(c2cnccn2)CC1	54 µM	11 µM	EC50 (Hepatitis C virus [2]; huh-7): ND(toxic)
CC(C)c1ccc(NC(=O)C2CCOCC2)c(N2CCN(c3cnccn3)CC2)c1	> 20 µM		
Cc1oncc1C(=O)Nc1ccc(C(C)C)cc1N1CCN(c2cnccn2)CC1	13 µM		
CC(C)c1ccc(NC(=O)c2cccnc2)c(N2CCN(c3nsc(Cl)n3)CC2)c1	5 µM	> 10 µM	EC50 (Hepatitis C virus [2]; [15]): > 10 µM
Cc1ccnc(N2CCN(c3cc(C(C)C)ccc3NC(=O)c3cccnc3)CC2)n1	1.5 µM	14 µM	EC50 (Hepatitis C virus [2]; huh-7): ND(toxic)
CC(C)c1ccc(NC(=O)c2cnc3ccccc3c2)c(N2CCN(c3cnccn3)CC2)c1	6.7 µM	6 µM	EC50 (Hepatitis C virus [2]; [15]): 1.8 µM
CC(C)c1ccc(NC(=O)c2cccnc2F)c(N2CCN(c3cnccn3)CC2)c1	2.2 µM	17 µM	EC50 (Hepatitis C virus [2]; huh-7): ND(toxic)
CC(C)c1ccc(NC(=O)c2cccnc2-c2ccccc2)c(N2CCN(c3cnccn3)CC2)c1	> 200 µM	15 µM	EC50 (Hepatitis C virus [2]; huh-7): ND(toxic)
CNCC(=O)N1CCN(c2cc(C(C)C)ccc2NC(=O)c2cccnc2)CC1	> 200 µM		
Cc1ccc(C(=O)Nc2ccc(C(C)C)cc2N2CCN(c3cnccn3)CC2)cn1	14 µM	11 µM	EC50 (Hepatitis C virus [2]; huh-7): ND(toxic)
Cc1ncoc1C(=O)Nc1ccc(C(C)C)cc1N1CCN(c2cnccn2)CC1	14 µM		

Structure (SMILES)	IC50 [1]	CC50 at 72 h [3]	other results
Cc1c(F)cc(F)cc1C(=O)Nc1ccc(C(C)C)cc1N1CCN(c2cnccn2)CC1	0.54 µM	20 µM	EC50 (Hepatitis C virus [2]; huh-7): ND(toxic)
Cc1nocc1C(=O)Nc1ccc(C(C)C)cc1N1CCN(c2cnccn2)CC1	> 200 µM		
CC(C)(C)CC[C@@]1(C)CC(C2=NS(=O)(=O)c3cc(NS(C)(=O)=O)ccc3N2)=C(O)c2ccccc21			inhibition [4]: inactive; inhibition [5]: inactive; Ratio IC50 (Hepacivirus hominis [6]): 1; Ratio IC50 (Hepatitis C virus [7]): 1; Ratio IC50 (Hepatitis C virus [8]): 1; Ratio IC50 (Hepatitis C virus [9]): 1; Ratio IC50 (Hepatitis C virus [10]): 100; inhibition [11]: inactive; Ratio IC50 (Hepatitis C virus [12]): 1; Ratio IC50 (Hepatitis C virus [13]): 3; Ratio IC50 (Hepacivirus hominis [14]): 1
Cc1cnc(N2CCN(c3cc(C(C)C)ccc3NC(=O)c3cccnc3)CC2)s1	15 µM		
CNC(=O)c1c(-c2ccc(F)cc2)oc2cc(N(CCO)S(C)(=O)=O)c(C3CC3)cc12 [NESBUVIR]			inhibition [4]: inactive; inhibition [5]: inactive; Ratio IC50 (Hepacivirus hominis [6]): 1; Ratio IC50 (Hepatitis C virus [7]): 1.5; Ratio IC50 (Hepatitis C virus [8]): 3; Ratio IC50 (Hepatitis C virus [9]): 1; Ratio IC50 (Hepatitis C virus [10]): 1; inhibition [11]: inactive; Ratio IC50 (Hepatitis C virus [12]): 1; Ratio IC50 (Hepatitis C virus [13]): 50; Ratio IC50 (Hepacivirus hominis [14]): 6
Cc1occc1C(=O)Nc1ccc(C(C)C)cc1N1CCN(c2cnccn2)CC1	15 µM		
CC(C)c1ccc(NC(=O)c2cnc3[nH]ccc3c2)c(N2CCN(c3cnccn3)CC2)c1	> 20 µM		
CC(C)c1ccc(NC(=O)c2cccnc2)c(N2CCN(C(=O)Nc3ccccc3)CC2)c1	> 100 µM		
Cc1cncc(N2CCN(c3cc(C(C)C)ccc3NC(=O)c3cccnc3)CC2)n1	0.5 µM	23 µM	EC50 (Hepatitis C virus [2]; huh-7): ND(toxic)
CC(C)c1ccc(NC(=O)C2CCCNC2)c(N2CCN(c3cnccn3)CC2)c1 (stereo not drawn)	> 200 µM		
CC(C)c1ccc(NC(=O)c2ccc(C(F)(F)F)nc2)c(N2CCN(c3cnccn3)CC2)c1	> 20 µM		
COc1ncccc1C(=O)Nc1ccc(C(C)C)cc1N1CCN(c2cnccn2)CC1	> 20 µM		
CC(C)c1ccc(NC(=O)c2cccnc2O)c(N2CCN(c3cnccn3)CC2)c1	> 200 µM		
Cc1nc(Br)sc1C(=O)Nc1ccc(C(C)C)cc1N1CCN(c2cnccn2)CC1	3 µM	> 10 µM	EC50 (Hepatitis C virus [2]; [15]): > 10 µM
CC(C)c1ccc(NC(=O)c2cccnc2N)c(N2CCN(c3cnccn3)CC2)c1	1 µM	30 µM	EC50 (Hepatitis C virus [2]; huh-7): ND(toxic)
O=C(Nc1ccc(Br)cc1N1CCN(c2cnccn2)CC1)c1cccnc1	> 20 µM		
CC(C)c1ccc(NC(=O)c2cccc(O)n2)c(N2CCN(c3cnccn3)CC2)c1	46 µM	17 µM	EC50 (Hepatitis C virus [2]; huh-7): ND(toxic)
CSCc1nccc(N2CCN(c3cc(C(C)C)ccc3NC(=O)c3cccnc3C)CC2)n1	0.027 µM	19 µM	EC50 (Hepatitis C virus [2]; [15]): 2.2 µM
CC(C)c1ccc(NC(=O)c2cccnc2)c(N2CCN(c3cncc(-c4ccccc4)n3)CC2)c1	17 µM		
CC(C)c1ccc(NC(=O)c2cccnc2)c(N2CCN(c3ncccn3)CC2)c1	2.3 µM	37 µM	EC50 (Hepatitis C virus [2]; huh-7): ND(toxic)
